Our source for the IC50 and ΔTm values is ChEMBL document CHEMBL1157757, “Macrocyclic hexaoxazoles: Influence of aminoalkyl substituents on RNA and DNA G-quadruplex stabilization and cytotoxicity” (Bioorg Med Chem Lett, 2010).

Each structure is given as a SMILES string.

A short description of assay [1]: Cytotoxicity against human RPMI8402 cells after 4 days by MTT assay. The assay is classed as functional, cell-based. The settings on record: RPMI 8402, 96 h. The method, boiled down: (§1)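 Growth inhibition in RPMI 8402, KB3-1, MDR1-expressing KBV-1 and BCRP-expressing KBH5.0 cells; IC50 reported as mean of three experiments ± standard deviation.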
In general terms: Tetrazolium assays rely on reduction of a dye to a coloured formazan, in cell work by metabolically active cells.

The nature of assay [2]: Cytotoxicity against wild type human KB3-1 cells after 4 days by MTT assay. It is filed as functional, cell-based. Conditions: KB 3-1, 96 h. The method, boiled down:
as §1

Assay [3] is described as follows: Cytotoxicity against multidrug-resistant human KBV1 cells expressing MDR1 after 4 days by MTT assay. It is filed as functional, cell-based. The settings on record: KB-V1, 96 h. The gist of the method:
as §1

Assay [4] in a line: Cytotoxicity against multidrug-resistant human KBH5.0 cells expressing BCRP after 4 days by MTT assay. It is filed as functional, cell-based. Conditions: KBH5.0 cell, 96 h. The gist of the method: as §1
The subject of assay [5] is Nucleic Acid. The assay is described as follows: Binding affinity to human G-quadruplex d[T2G3(T2AG3)3A] DNA assessed as change in transition temperature at 20 uM in presence of 150 mM K+ ions. The assay is classed as nucleic-acid assay. The gist of the method:
(§2)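 Quadruplex UV melting of hTel DNA or AurA RNA at 5 µM in strand, ligand 20 µM, in 10 mM potassium phosphate pH 7.5 plus 132 mM KCl (150 mM total K+); Ttran from maxima or minima of first-derivative melting profiles; ΔTtran uncertainty 0.5 °C.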

Assay [6] concerns Nucleic Acid. The assay can be described thus: Binding affinity to r[AG4CG2-CUG2UCG2AGUG2C] sequence of quadruplex RNA assessed as change in transition temperature at 20 uM in presence of 150 mM K+ ions. It is filed as nucleic-acid assay. The method, boiled down:
as §2

Assay [7] is described as follows: Cytotoxicity against human RPMI8402 cells. The assay is classed as functional, cell-based. The settings on record: RPMI 8402. The method, boiled down:
as §1

Usually IC50 stands for the concentration that inhibits the measured activity by half. What is called ΔTm is the shift of the melting midpoint relative to a reference.

Take `CC(=O)NCCC[C@@H]1NC(=O)c2coc(n2)-c2coc(n2)-c2coc(n2)[C@H](C(C)C)NC(=O)c2coc(n2)-c2coc(n2)-c2coc1n2`: the IC50 was 2.5 µM in assay [1], 3.4 µM in assay [2], greater than 10 µM in assay [3] and 3 µM in assay [4].
For `CC(=O)NCC[C@@H]1NC(=O)c2coc(n2)-c2coc(n2)-c2coc(n2)[C@H](CCNC(C)=O)NC(=O)c2coc(n2)-c2coc(n2)-c2coc1n2`, in that order: greater than 10 µM, greater than 10 µM, greater than 10 µM and greater than 10 µM.
For `CC(C)(C)OC(=O)NCC[C@@H]1NC(=O)c2coc(n2)-c2coc(n2)-c2coc(n2)[C@H](CCNC(=O)OC(C)(C)C)NC(=O)c2coc(n2)-c2coc(n2)-c2coc1n2`, in that order: 0.35 µM, 0.25 µM, greater than 10 µM and 0.25 µM.
For `CC(C)(C)OC(=O)NCCCC[C@@H]1NC(=O)c2coc(n2)-c2coc(n2)-c2coc(n2)[C@H](CCCCNC(=O)OC(C)(C)C)NC(=O)c2coc(n2)-c2coc(n2)-c2coc1n2`, in that order: 0.4 µM, 0.25 µM, greater than 10 µM and 0.33 µM.
As to `NCCCC[C@@H]1NC(=O)c2coc(n2)-c2coc(n2)-c2coc(n2)[C@H](CCCCN)NC(=O)c2coc(n2)-c2coc(n2)-c2coc1n2`, the IC50 in assay [2], in assay [3] and in assay [4] was greater than 10 µM in each case.
Turning to `CN(C)CC[C@@H]1NC(=O)c2coc(n2)-c2coc(n2)-c2coc(n2)[C@H](CCN(C)C)NC(=O)c2coc(n2)-c2coc(n2)-c2coc1n2`, the IC50 in assay [1] was 4.3 µM; in assay [2], 2.8 µM; in assay [3] it was greater than 10 µM; in assay [4] it was 0.65 µM.
For `CC(=O)NCCC[C@@H]1NC(=O)c2coc(n2)-c2coc(n2)-c2coc(n2)[C@H](CCCNC(C)=O)NC(=O)c2coc(n2)-c2coc(n2)-c2coc1n2`, in that order: greater than 10 µM, greater than 10 µM, greater than 10 µM and greater than 10 µM.
For `CC(=O)NCCCC[C@@H]1NC(=O)c2coc(n2)-c2coc(n2)-c2coc(n2)[C@H](C(C)C)NC(=O)c2coc(n2)-c2coc(n2)-c2coc1n2`, in that order: 0.75 µM, 0.71 µM, greater than 10 µM and 1.9 µM.
For `CN(C)CCC[C@@H]1NC(=O)c2coc(n2)-c2coc(n2)-c2coc(n2)[C@H](CCCN(C)C)NC(=O)c2coc(n2)-c2coc(n2)-c2coc1n2`, in that order: greater than 10 µM, 4.2 µM, greater than 10 µM and 3 µM.
With `CC(C)[C@@H]1NC(=O)c2coc(n2)-c2coc(n2)-c2coc(n2)[C@H](CCCN(C)C)NC(=O)c2coc(n2)-c2coc(n2)-c2coc1n2`, the IC50 in assay [1] is 0.23 µM; in assay [2], 0.3 µM; in assay [3], greater than 10 µM; in assay [4] it was 0.07 µM. For the same compound, the ΔTm in the assay on Nucleic Acid [5] was 24 °C.
With `CC(C)[C@@H]1NC(=O)c2coc(n2)-c2coc(n2)-c2coc(n2)[C@H](CCCN)NC(=O)c2coc(n2)-c2coc(n2)-c2coc1n2`, the IC50 in assay [1] is 2.5 µM; in assay [2], 0.8 µM; in assay [3], greater than 10 µM; in assay [4], 0.38 µM.
For `CN(C)CCCC[C@@H]1NC(=O)c2coc(n2)-c2coc(n2)-c2coc(n2)[C@H](CCCCN(C)C)NC(=O)c2coc(n2)-c2coc(n2)-c2coc1n2`, in that order: greater than 10 µM, 4 µM, greater than 10 µM and 3.6 µM.
For `CC(C)[C@@H]1NC(=O)c2coc(n2)-c2coc(n2)-c2coc(n2)[C@H](CCCCNC(=O)OC(C)(C)C)NC(=O)c2coc(n2)-c2coc(n2)-c2coc1n2`, in that order: 0.35 µM, 0.3 µM, greater than 10 µM and 0.33 µM.
As for `NCCC[C@@H]1NC(=O)c2coc(n2)-c2coc(n2)-c2coc(n2)[C@H](CCCN)NC(=O)c2coc(n2)-c2coc(n2)-c2coc1n2`, the IC50 was greater than 10 µM in assay [1], 6.3 µM in assay [2], greater than 10 µM in assay [3] and 3.1 µM in assay [4].
Consider `NCC[C@@H]1NC(=O)c2coc(n2)-c2coc(n2)-c2coc(n2)[C@H](CCN)NC(=O)c2coc(n2)-c2coc(n2)-c2coc1n2`, for which the IC50 in assay [1], in assay [2], in assay [3] and in assay [4] was greater than 10 µM throughout.
For the compound `CC(C)[C@@H]1NC(=O)c2coc(n2)-c2coc(n2)-c2coc(n2)[C@H](C(C)C)NC(=O)c2coc(n2)-c2coc(n2)-c2coc1n2` [HEXAOXAZOLE DIVALINE], the IC50 was 0.54 µM in assay [1]; 0.35 µM in assay [2]; 7.7 µM in assay [3]; 0.45 µM in assay [4]; 0.54 µM in assay [7]. Further, the ΔTm in the assay with Nucleic Acid [5] is 11.5 °C; in the assay with Nucleic Acid [6] it was 19.5 °C.
In the case of `CC(=O)NCC[C@@H]1NC(=O)c2coc(n2)-c2coc(n2)-c2coc(n2)[C@H](C(C)C)NC(=O)c2coc(n2)-c2coc(n2)-c2coc1n2`, the IC50 was 0.95 µM in assay [1], 0.45 µM in assay [2], greater than 10 µM in assay [3] and 0.9 µM in assay [4].
For `CC(=O)NCCCC[C@@H]1NC(=O)c2coc(n2)-c2coc(n2)-c2coc(n2)[C@H](CCCCNC(C)=O)NC(=O)c2coc(n2)-c2coc(n2)-c2coc1n2`, in that order: 3.3 µM, 4 µM, greater than 10 µM and 4.5 µM.
For `CC(C)[C@@H]1NC(=O)c2coc(n2)-c2coc(n2)-c2coc(n2)[C@H](CCCNC(=O)OC(C)(C)C)NC(=O)c2coc(n2)-c2coc(n2)-c2coc1n2`, in that order: 0.29 µM, 0.23 µM, greater than 10 µM and 0.15 µM.
As to `CC(C)(C)OC(=O)NCCC[C@@H]1NC(=O)c2coc(n2)-c2coc(n2)-c2coc(n2)[C@H](CCCNC(=O)OC(C)(C)C)NC(=O)c2coc(n2)-c2coc(n2)-c2coc1n2`, the 50% inhibitory concentration (IC50) in assay [1] is 1.4 µM; in assay [2], 0.45 µM; in assay [3], greater than 10 µM; in assay [4], 0.38 µM.
For `CC(C)[C@@H]1NC(=O)c2coc(n2)-c2coc(n2)-c2coc(n2)C/C=C/c2coc(n2)-c2coc(n2)-c2coc1n2`, in that order: 0.03 µM, 0.04 µM, 3.5 µM and 0.04 µM.
Take `CC(C)[C@@H]1NC(=O)c2coc(n2)-c2coc(n2)-c2coc(n2)[C@H](CCNC(=O)OC(C)(C)C)NC(=O)c2coc(n2)-c2coc(n2)-c2coc1n2`: the IC50 was 0.31 µM in assay [1], 0.29 µM in assay [2], greater than 10 µM in assay [3] and 0.25 µM in assay [4].
For `CC(C)[C@@H]1NC(=O)c2coc(n2)-c2coc(n2)-c2coc(n2)[C@H](CCN)NC(=O)c2coc(n2)-c2coc(n2)-c2coc1n2`, in that order: 1.2 µM, 2.2 µM, greater than 10 µM and 1.2 µM.
For `CC(C)[C@@H]1NC(=O)c2coc(n2)-c2coc(n2)-c2coc(n2)[C@H](CCCCN)NC(=O)c2coc(n2)-c2coc(n2)-c2coc1n2`, in that order: 4.8 µM, 3.4 µM, greater than 10 µM and 3 µM.
